The results in this text go back to ChEMBL document CHEMBL1148725, “2,2,2-Trichloro-N-({2-[2-(dimethylamino)ethyl]-1,3-dioxo-2,3-dihydro-1H-benzo[de]isoquinolin- 5-yl}carbamoyl)acetamide (UNBS3157), a novel nonhematotoxic naphthalimide derivative with potent antitumor activity” (J Med Chem, 2007).

Series [1] concerns L1210. Put plainly: Antitumor activity in L1210 cells xenografted B6D2F1 mouse at 120 mg/kg, ip relative to control. The class given is functional. The settings on record: route intraperitoneal. The essentials:
(§1)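 Mice grafted with L1210 leukaemia cells on day 0, then dosed i.p. four times weekly on days 1-4 and 8-11. Five mice per group. Outcome is %T/C, the median survival of treated over control. Kruskal-Wallis test followed by Dunn comparisons against control.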

The next series has as its system LoVo. Put plainly: Antiproliferative activity against LoVo cells after 72 hrs by MTT assay. The class given is functional, cell-based, Homo sapiens. Put shortly: (§2)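 Cells cultured with each compound for three days; growth then read by the MTT colorimetric assay and reported as IC50 (µM).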
The nature of series [2]: Antiproliferative activity against Hs683 cells after 72 hrs by MTT assay. The class given is functional, cell-based, Homo sapiens, Hs 683. Put shortly: as §2
The nature of series [3]: Antiproliferative activity against U373MG cells after 72 hrs by MTT assay. To be noted: Homo sapiens, U373 MG, 72 h. The class given is functional, cell-based, Homo sapiens, U-373MG ATCC. The essentials: as §2
A further series has as its system MCF7. As to the kind of experiment: Antiproliferative activity against MCF7 cells after 72 hrs by MTT assay. The class given is functional, cell-based, Homo sapiens. The settings on record: Homo sapiens, MCF7, 72 h. Put shortly: as §2
Series [4] can be described thus: Toxicity in ip dosed B6D2F1 mouse. The class given is organism-based. To be noted: in vivo. Put shortly:
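Acute MTD was set by a single i.p. dose to groups of three healthy female B6D2F1 mice, at 2.5, 5, 10, 20, 40, 80 and 160 mg/kg. The MTD is the dose just below the lowest dose that killed at least one mouse.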

The next series has as its system A549. As to the kind of experiment: Antiproliferative activity against A549 cells after 72 hrs by MTT assay. Type of series: functional, cell-based, Homo sapiens. Put shortly: as §2
The test system of series [5] is Mus musculus. Put plainly: Hematotoxicity in ip dosed B6D2F1 mouse assessed as decrease in platelet count. The class given is organism-based. To be noted: in vivo. The essentials: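 Healthy female B6D2F1 mice, 10 per group, dosed i.p. three times weekly for five weeks at two dose levels set relative to MTD. Vehicle DMSO/saline 5:95 v/v. Killed 3 days after the last dose; blood platelet, RBC and WBC counts taken with a Coulter counter.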

In series [6] the test system is L1210. As to the kind of experiment: Antitumor activity in L1210 cells xenografted B6D2F1 mouse at 20 mg/kg, ip relative to control. Type of series: functional. The settings on record: route intraperitoneal. Put shortly:
as §1

The subject of series [7] is Mus musculus. Put plainly: Toxicity in B6D2F1 mouse at 120 mg/kg, ip. Type of series: organism-based. To be noted: in vivo. More on the design: dose 120 mg/kg, route intraperitoneal. Put shortly: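 Healthy female B6D2F1 mice, 10 per group, dosed i.p. in DMSO/saline (5:95 v/v) three times weekly for five weeks at two levels set relative to MTD; sacrificed 3 days after final dose; platelet, RBC and WBC counted by Coulter counter.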

The subject of series [8] is L1210. Put plainly: Antitumor activity in L1210 cells xenografted B6D2F1 mouse at 10 mg/kg, ip relative to control. Type of series: functional. To be noted: route intraperitoneal. The essentials: as §1
The next series deals with HCT-15. As to the kind of experiment: Antiproliferative activity against HCT15 cells after 72 hrs by MTT assay. The class given is functional, cell-based, Homo sapiens. The essentials:
as §2

Series [9] concerns L1210. As to the kind of experiment: Antitumor activity in L1210 cells xenografted B6D2F1 mouse at 80 mg/kg, ip relative to control. Type of series: functional. The settings on record: route intraperitoneal. The essentials:
as §1

The subject of series [10] is L1210. As to the kind of experiment: Antitumor activity in L1210 cells xenografted B6D2F1 mouse at 40 mg/kg, ip relative to control. To be noted: route intraperitoneal. The class given is functional. The essentials: as §1

With `CN(C)CCN1C(=O)c2cccc3cc(/N=C\c4ccc5c(c4)OCO5)cc(c23)C1=O`, the Activity with L1210 [1] was 41%; in the series with Mus musculus [5] it was “Toxic”; with L1210 [6], 150%; in the series with Mus musculus [7], “Toxic”; with L1210 [8], 115%; in the series with L1210 [9], 288%. The molecule further gave an Activity in the series on L1210 [10] of 165%. The half-maximal inhibitory concentration (IC50) in the series with LoVo (Homo sapiens, LoVo, 72 h) was 8.3 µM; in series [2] (Homo sapiens, Hs 683, 72 h) it was > 10 µM; in series [3], > 10 µM; in the series on MCF7, > 10 µM; in the series with A549 (Homo sapiens, A549, 72 h), > 10 µM; with HCT-15 (Homo sapiens, HCT-15, 72 h), 9 µM. For the same molecule, the MTD in [4] came out at 80 mg/kg.
Consider `CN(C)CCN1C(=O)c2cccc3cc(NC(=O)Nc4cc5c6c(cccc6c4)C(=O)N(CCN(C)C)C5=O)cc(c23)C1=O`, for which the half-maximal inhibitory concentration (IC50) with LoVo (Homo sapiens, LoVo, 72 h) came to 2.8 µM; in series [2] (Homo sapiens, Hs 683, 72 h) it was 5 µM; in [3], 3.6 µM; in the series with MCF7 it was 4.8 µM; in the series with A549 (Homo sapiens, A549, 72 h), 3.6 µM; in the series with HCT-15 (Homo sapiens, HCT-15, 72 h), 4.6 µM. Besides, the MTD in series [4] amounted to 40 mg/kg. In the series with L1210 [6], this molecule displayed an Activity of 124%.
Regarding `CCOC(=O)CC(=O)Nc1cc2c3c(cccc3c1)C(=O)N(CCN(C)C)C2=O`, the IC50 in the series with LoVo (Homo sapiens, LoVo, 72 h) is > 10 µM; in series [2] (Homo sapiens, Hs 683, 72 h), > 10 µM; in series [3], > 10 µM; in the series with MCF7, > 10 µM; with A549 (Homo sapiens, A549, 72 h), > 10 µM; with HCT-15 (Homo sapiens, HCT-15, 72 h) it was > 10 µM. In addition, in [4], the MTD is > 80 mg/kg. In the series with L1210 [8], this molecule had an Activity of 129%.
Take `CN(C)CCN1C(=O)c2cccc3cc(NC(=O)C(Cl)(Cl)Cl)cc(c23)C1=O`: the IC50 in the series with LoVo (Homo sapiens, LoVo, 72 h) is 6.4 µM; in [2] (Homo sapiens, Hs 683, 72 h) it was > 10 µM; in [3], 8.9 µM; with MCF7, > 10 µM; with A549 (Homo sapiens, A549, 72 h), 10 µM; in the series with HCT-15 (Homo sapiens, HCT-15, 72 h) it was > 10 µM. Further, the MTD in series [4] is > 80 mg/kg. In the series on L1210 [6], the Activity was found to be 150%.
With `CN(C)CCN1C(=O)c2cccc3cc([N+](=O)[O-])cc(c23)C1=O` [MITONAFIDE], the concentration for half-maximal inhibition (IC50) came out at 0.4 µM in the series with LoVo (Homo sapiens, LoVo, 72 h); 3.7 µM in [2] (Homo sapiens, Hs 683, 72 h); 1.3 µM in series [3]; 2.4 µM in the series on A549 (Homo sapiens, A549, 72 h); 2.6 µM in the series on HCT-15 (Homo sapiens, HCT-15, 72 h). Besides, the MTD in series [4] was 40 mg/kg. The molecule further showed an Activity in the series on L1210 [6] of 193%.
In the case of `CN(C)CCN1C(=O)c2cccc3cc(NC(=O)NC(=O)c4ccccc4)cc(c23)C1=O`, the IC50 came out at 2.1 µM in the series with LoVo (Homo sapiens, LoVo, 72 h); 3 µM in [2] (Homo sapiens, Hs 683, 72 h); 3.4 µM in series [3]; 3.6 µM in the series on MCF7; 2 µM with A549 (Homo sapiens, A549, 72 h); 3.4 µM in the series with HCT-15 (Homo sapiens, HCT-15, 72 h). Besides, the MTD in series [4] was 40 mg/kg. The same molecule registered an Activity with L1210 [10] of 140%.
Regarding `CN(C)CCN1C(=O)c2cccc3cc(/N=C\c4cc(O)ccc4O)cc(c23)C1=O.Cl`, the 50% inhibitory concentration (IC50) was found to be 3.7 µM with LoVo (lovo); 4.9 µM in series [2] (hs 683); 4.7 µM in series [3]; 6.3 µM in the series with MCF7; 3.9 µM in the series on A549 (a549); 4.3 µM with HCT-15 (hct-15). In [4], this molecule returned an MTD of 40 mg/kg. The molecule also had an Activity in the series on L1210 [10] of 210%.
For the molecule `COc1ccc(CC(=O)Nc2cc3c4c(cccc4c2)C(=O)N(CCN(C)C)C3=O)cc1`, the IC50 in the series on LoVo (Homo sapiens, LoVo, 72 h) was found to be 1.3 µM; in [2] (Homo sapiens, Hs 683, 72 h) it was 4.2 µM; in series [3] it was 2.7 µM; with MCF7 it was 2.2 µM; in the series with A549 (Homo sapiens, A549, 72 h), 3.2 µM; in the series with HCT-15 (Homo sapiens, HCT-15, 72 h) it was 2.8 µM. The MTD in series [4] is 10 mg/kg. Also, the Activity in the series on L1210 [8] came to 107%.
